We go through 1 molecule from ChEMBL document CHEMBL2321684, “Novel hybrids of optically active ring-opened 3-n-butylphthalide derivative and isosorbide as potential anti-ischemic stroke agents” (J Med Chem, 2013).

The test system of data set [1] is Rattus norvegicus. In words: Antiischemic activity in Sprague-Dawley rat assessed as reduction in middle cerebral artery occlusion-induced abnormal changes in brain at 340 mg/kg administered via gavage for 7 days prior to middle cerebral artery occlusion-challenge measured after 24 hrs by microscopic analysis. Details: dose 340 mg/kg. In kind it is functional, organism-based. The procedure, abridged:
(§1)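 Male SD rats (280−320 g), n = 12 per group, dosed by gavage daily for 7 days in 0.5% CMC-Na vehicle. Sham animals received vehicle only. Two hours after the last dose, rats were anesthetized with chloral hydrate (300 mg/kg ip) and given MCAO for 2 h, then reperfused. Body temperature was held at 37 °C. All endpoints were read at 24 h post reperfusion.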

Data set [2] concerns Rattus norvegicus. In words: Antiischemic activity in Sprague-Dawley rat assessed as reduction in middle cerebral artery occlusion-induced inflammatory infiltrates in brain at 340 mg/kg administered via gavage for 7 days prior to middle cerebral artery occlusion-challenge measured after 24 hrs by microscopic analysis. In kind it is functional, organism-based. Details: dose 340 mg/kg. The procedure, abridged: as §1

In data set [3] the test system is Rattus norvegicus. In words: Antiischemic activity in Sprague-Dawley rat assessed as reduction in middle cerebral artery occlusion-induced necrosis in neurons at 340 mg/kg administered via gavage for 7 days prior to middle cerebral artery occlusion-challenge measured after 24 hrs by microscopic analysis. In kind it is functional, organism-based. On the set-up: dose 340 mg/kg. Put shortly:
as §1

Data set [4] relates to Rattus norvegicus. As to the kind of experiment: Antiischemic activity in Sprague-Dawley rat assessed as reduction in middle cerebral artery occlusion-induced infarct size in brain at 340 mg/kg administered via gavage for 7 days prior to middle cerebral artery occlusion-challenge measured after 24 hrs by triphenyltetrazolium chloride assay relative to control. In kind it is functional, organism-based. On the set-up: dose 340 mg/kg. The procedure, abridged: as §1

In data set [5] the test system is Rattus norvegicus. As to the kind of experiment: Antiischemic activity in Sprague-Dawley rat assessed as reduction in middle cerebral artery occlusion-induced neurological deficit scores at 80 mg/kg administered via gavage for 7 days prior to middle cerebral artery occlusion-challenge measured after 24 hrs relative to control. In kind it is functional, organism-based. Details: dose 80 mg/kg. The procedure, abridged: as §1

The nature of data set [6]: Biodistribution in ICR mouse brain at 680 mg/kg, po after 8 hrs by HPLC analysis. In kind it is ADME, organism-based. Details: dose 680 mg/kg, route oral. To be noted: read-out: Drug uptake. The procedure, abridged: (§2)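 Male ICR mice (30−35 g), n = 6 per time point, were given a single 680 mg/kg gavage dose and sacrificed at 0.5, 1, 2, 4 and 8 h. Brains were rinsed, weighed and homogenized in 3 volumes of saline. Plasma and homogenate were precipitated with 3 volumes of acetonitrile.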

Data set [7] can be described thus: Biodistribution in ICR mouse brain at 680 mg/kg, po after 4 hrs by HPLC analysis. In kind it is ADME, organism-based. Details: dose 680 mg/kg, route oral. Conditions: read-out: Drug uptake. The procedure, abridged: as §2
Data set [8] has as its system Rattus norvegicus. As to the kind of experiment: Antithrombotic activity in Sprague-Dawley rat assessed as reduction in arteriovenous shunt-induced dry thrombus weight at 80 mg/kg, administered via gavage for 7 days prior to arteriovenous shunt-challenge measured up to 15 mins relative to control. In kind it is functional, organism-based. Details: dose 80 mg/kg. The procedure, abridged:
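Male SD rats (250−280 g), n = 12 per group, dosed by gavage daily for 7 days in 0.5% CMC-Na. Two hours after the last dose, rats were anesthetized with chloral hydrate (300 mg/kg ip). A saline-filled 14 cm polyethylene catheter holding a 6 cm silk thread linked the left jugular vein and right carotid artery for 15 min. The thrombus was then weighed wet and dry. Results are mean ± SD, analysed by ANOVA/Tukey.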

The test system of data set [9] is Mus musculus. As to the kind of experiment: Antithrombotic activity in Swiss ICR mouse assessed as inhibition of collagen/adrenaline-induced acute systemic vascular thromboembolism at 680 mg/kg, po administered for 7 days prior to collagen/adrenaline-challenge measured up to 15 mins relative to control. In kind it is functional, organism-based. Details: dose 680 mg/kg. The procedure, abridged:
(§3)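 Male Swiss ICR mice (30−35 g), n = 15 per group, dosed by gavage daily for 7 days in DMSO vehicle. Two hours after the last dose, mice received collagen (0.21 mg/kg) plus adrenaline (44.5 μg/kg) iv. Survival was monitored for 15 min and reported as % surviving.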

Data set [10] concerns Mus musculus. As to the kind of experiment: Antithrombotic activity in Swiss ICR mouse assessed as inhibition of collagen/adrenaline-induced acute systemic vascular thromboembolism at 160 mg/kg, po administered for 7 days prior to collagen/adrenaline-challenge measured up to 15 mins relative to control. In kind it is functional, organism-based. On the set-up: dose 160 mg/kg. The procedure, abridged: as §3

The nature of data set [11]: Stability in artificial intestinal juice assessed as compound remaining at pH 6.8 after 8 hr by HPLC analysis. In kind it is physicochemical. Conditions: simulated gi fluid, pH 6.8, 8 h.
Data set [12] is described as follows: Stability in artificial intestinal juice assessed as compound remaining at pH 6.8 after 2 hr by HPLC analysis. Conditions: simulated gi fluid, pH 6.8, 2 h. In kind it is physicochemical.
Data set [13] is described as follows: Stability in artificial gastric juice assessed as compound remaining at pH 1.5 after 1 hr by HPLC analysis. In kind it is physicochemical. To be noted: simulated gi fluid, pH 1.5, 1 h.
The test system of the next data set is Platelet. As to the kind of experiment: Antiplatelet aggregation activity in rabbit platelets assessed as inhibition of ADP-induced platelet aggregation at 0.1 mM incubated for 5 mins prior to ADP-challenge measured within 5 mins by turbidimetric analysis. In kind it is functional, cell-based. Conditions: Oryctolagus cuniculus. Put shortly: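 Rabbit carotid blood was citrated (3.8%, 9:1). PRP was adjusted with PPP to 400−450 × 10⁹ platelets/L. PRP was preincubated with compound or DMSO for 5 min at 37 °C, then aggregation was induced with ADP at 10 μM. Maximum aggregation rate was recorded over 5 min using Born's turbidimetry. Inhibition % was calculated versus vehicle; n = 6, mean ± SD.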

Data set [14] can be described thus: Antiplatelet aggregation activity in rabbit platelets assessed as inhibition of ADP-induced platelet aggregation incubated for 5 mins prior to ADP-challenge measured within 5 mins by Born's turbidimetric analysis. To be noted: Oryctolagus cuniculus. In kind it is functional, cell-based.

Structures are written as SMILES. The source made the active and inactive calls. The rule behind the calls is not given here.

Regarding `CCCC[C@H](OC(=O)CN1CCN(C)CC1)c1ccccc1C(=O)O[C@H]1CO[C@H]2[C@@H]1OC[C@H]2OC(=O)c1ccccc1[C@H](CCCC)OC(=O)CN1CCN(C)CC1`, the result in the data set on Rattus norvegicus [1], in the data set on Rattus norvegicus [2], in the data set on Rattus norvegicus [3], with Rattus norvegicus [4], with Rattus norvegicus [5] and in the data set on Rattus norvegicus [8] was Active. Further, the result in the data set on Mus musculus [9] and with Mus musculus [10] was Active. Moreover, in data set [6], the concentration at 8 h stood at 16.7 ng/mL. Also, in data set [7], the concentration at 4 h was found to be 54.3 ng/mL. Moreover, the Stability in [11] was 4.92 µM; in [12], 5.04 µM; in data set [13], 4.89 µM. The inhibition result in the data set on Platelet was “Active”. The IC50 in data set [14] amounted to 70 µM.

As usually defined, the IC50 is the concentration that inhibits the measured activity by half.
